The text below walks through data of ChEMBL document CHEMBL1212901, “Dimethylaminopyridine derivatives of lupane triterpenoids are potent disruptors of mitochondrial structure and function” (2010).

Test [1] concerns WM3211. As to the kind of experiment: Induction of apoptosis in human WM3211 cells assessed as mitochondrial depolarization upto 4 ug/ml by flow cytometry. The test is classed as functional, cell-based. The method in brief: (§1)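 Cells suspended at 30,000 cells/ml in culture medium and exposed to compound at the single top test concentration for 5 h. TMRM added to 100 nM final for a further 60 min, then analysed by flow cytometry without medium replacement. Fluorescence given as percent of the DMSO vehicle control for each line. Mean of three independent experiments, SEM.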
On the technique in general: In flow cytometry, cells or beads pass a laser one at a time.

In test [2] the test system is WM793. As to the kind of experiment: Induction of apoptosis in human WM793 cells assessed as reduction in mitochondrial polarization upto 4 ug/ml by flow cytometry. The test is classed as functional, cell-based. Summed up: as §1
Test [3] deals with WM3211. Briefly: Induction of apoptosis in human WM3211 cells assessed as mitochondrial fragmentation upto 4 ug/ml by flow cytometry. The test is classed as functional, cell-based.
Test [4] deals with WM793. Briefly: Induction of apoptosis in human WM793 cells assessed as mitochondrial fragmentation upto 4 ug/ml by flow cytometry. Format: functional, cell-based.
Test [5] concerns WM793. As to the kind of experiment: Induction of apoptosis in human WM793 cells assessed as change in fluorescence intensity using TMRM labeling by flow cytometry. The test is classed as functional, cell-based. Summed up:
as §1

Test [6] can be described thus: Antiproliferative activity against human WM3211 cells after 3 days by SRB assay. The following applies: read-out: ED50 (the source's name). The test is classed as functional. Summed up:
(§2)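 WM3211 or WM793 melanoma cells in high-glucose DMEM with 8% Fetal Clone III, 3.5% horse serum and 5 mM Glutamax. Seeded at 20,000 cells/ml and rested 24 h. Serial 1:1 dilutions from 2 mg/ml DMSO stocks, incubated 72 h. Vehicle 0.2% DMSO. Cells fixed and stained with 0.5% SRB, dye eluted in Tris pH 10, A540 read. ED50 is the 50%-of-vehicle value taken from mean curves of three independent experiments.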

The nature of test [7]: Antiproliferative activity against human WM793 cells after 3 days by SRB assay. Format: functional. The following applies: read-out: ED50 (the source's name). The method in brief:
as §2
On the technique in general: In SRB staining, fixed cells bind dye roughly in proportion to their protein.

The test system of test [8] is WM3211. Briefly: Induction of apoptosis in human WM3211 cells assessed as change in mitochondrial morphology upto 4 ug/ml by flow cytometry. The test is classed as functional, cell-based.
Test [9] deals with WM793. As to the kind of experiment: Induction of apoptosis in human WM793 cells assessed as vacuolization upto 4 ug/ml by flow cytometry. The test is classed as functional, cell-based.
The test system of test [10] is WM3211. As to the kind of experiment: Induction of apoptosis in human WM3211 cells assessed as change in fluorescence intensity using TMRM labeling by flow cytometry. The test is classed as functional, cell-based. The method in brief: as §1
The nature of test [11]: Antiproliferative activity against human WM3211 cells at 4 ug/ml after 3 days by SRB assay. The test is classed as functional. Summed up: (§3)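 SRB proliferation in WM3211 or WM793 cells at the top concentration of the dilution series, after three days of exposure. Cells seeded at 20,000 cells/ml, with compound added after 24 h recovery. Vehicle control 0.2% DMSO. Growth read as A540 of Tris-eluted SRB and expressed as percent of vehicle control.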

The nature of test [12]: Antiproliferative activity against human WM793 cells at 4 ug/ml after 3 days by SRB assay. Format: functional. Summed up: as §3

Structures are written as SMILES. Calls of active or inactive are those of the source. The rule behind the calls is not given here. Where only a bound is given, the exact number is not on record here.

With `C=C(C)[C@@H]1CC[C@]2(COC(=O)C(CC)[n+]3ccc(N(C)C)cc3)CC[C@]3(C)[C@H](CC[C@@H]4[C@@]5(C)CC[C@H](OC(=O)C(CC)[n+]6ccc(N(C)C)cc6)C(C)(C)[C@@H]5CC[C@]43C)[C@@H]12` (stereo partly drawn), the result in the test on WM3211 [1], in the test with WM793 [2], in the test on WM3211 [3], in the test on WM793 [4] and in the test on WM793 [5] was Active. Further, the EC50 turned out to be 300 nM in test [6] (Homo sapiens, WM3211, 72 h) and 500 nM in [7] (Homo sapiens, WM793, 72 h).

As for `C=C(C)[C@@H]1CC[C@]2(CO)CC[C@]3(C)[C@H](CC[C@@H]4[C@@]5(C)CC[C@H](OC(=O)C[n+]6ccc(N(C)C)cc6)C(C)(C)[C@@H]5CC[C@]43C)[C@@H]12` [listing 1 of 3 here], the outcome with WM3211 [1], in the test with WM3211 [8], in the test on WM793 [2] and in the test with WM793 [9] was Active.

In the case of `C=C(C[n+]1ccc(N(C)C)cc1)[C@@H]1CC[C@]2(C(=O)O)CC[C@]3(C)[C@H](CC[C@@H]4[C@@]5(C)CC[C@H](OC(=O)C[n+]6ccc(N(C)C)cc6)C(C)(C)[C@@H]5CC[C@]43C)[C@@H]12` [listing 1 of 3 here], the EC50 in test [6] and in test [7] was more than 4700 nM throughout.

For `C=C(C)[C@@H]1CC[C@]2(COC(=O)C[n+]3ccc(N(C)C)cc3)CC[C@]3(C)[C@H](CC[C@@H]4[C@@]5(C)CC[C@H](OC(=O)C[n+]6ccc(N(C)C)cc6)C(C)(C)[C@@H]5CC[C@]43C)[C@@H]12` [listing 1 of 3 here], the EC50 in test [6] and in test [7] was 500 nM in each case.

With `C=C(C)[C@@H]1CC[C@]2(COC(=O)CCC[n+]3ccc(N(C)C)cc3)CC[C@]3(C)[C@H](CC[C@@H]4[C@@]5(C)CC[C@H](OC(=O)CCC[n+]6ccc(N(C)C)cc6)C(C)(C)[C@@H]5CC[C@]43C)[C@@H]12`, the outcome with WM3211 [1], in the test on WM3211 [8], in the test with WM793 [2] and with WM3211 [10] was Active. The EC50 worked out at 700 nM in test [6] (Homo sapiens, WM3211, 72 h) and 1300 nM in test [7] (Homo sapiens, WM793, 72 h).

`C=C(C[n+]1ccc(N(C)C)cc1)[C@@H]1CC[C@]2(C(=O)O)CC[C@]3(C)[C@H](CC[C@@H]4[C@@]5(C)CC[C@H](OC(=O)C[n+]6ccc(N(C)C)cc6)C(C)(C)[C@@H]5CC[C@]43C)[C@@H]12` [listing 2 of 3 here]: the EC50 was more than 4400 nM in [6] (Homo sapiens, WM3211, 72 h) and more than 4400 nM in test [7] (Homo sapiens, WM793, 72 h).

Take `C=C(C)[C@@H]1CC[C@]2(COC(=O)CC[n+]3ccc(N(C)C)cc3)CC[C@]3(C)[C@H](CC[C@@H]4[C@@]5(C)CC[C@H](OC(=O)CC[n+]6ccc(N(C)C)cc6)C(C)(C)[C@@H]5CC[C@]43C)[C@@H]12`: the result in the test on WM3211 [1], with WM793 [2], in the test on WM3211 [3], in the test with WM793 [4] and with WM793 [5] was Active. Further, the EC50 in test [6] (Homo sapiens, WM3211, 72 h) came out at 600 nM; in [7] (Homo sapiens, WM793, 72 h) it was 800 nM.

As for `C=C(C)[C@@H]1CC[C@]2(COC(=O)C[n+]3ccc(N(C)C)cc3)CC[C@]3(C)[C@H](CC[C@@H]4[C@@]5(C)CC[C@H](OC(=O)C[n+]6ccc(N(C)C)cc6)C(C)(C)[C@@H]5CC[C@]43C)[C@@H]12` [listing 2 of 3 here], the result in the test on WM3211 [1], in the test with WM793 [2], in the test with WM3211 [3], with WM793 [4] and in the test with WM793 [5] was Active.

For the molecule `C=C(C)[C@@H]1CC[C@]2(CO)CC[C@]3(C)[C@H](CC[C@@H]4[C@@]5(C)CC[C@H](OC(=O)C[n+]6ccc(N(C)C)cc6)C(C)(C)[C@@H]5CC[C@]43C)[C@@H]12` [listing 2 of 3 here], the values for the EC50 in [6] and in test [7] were 300 nM and 1900 nM, respectively.

On to `C=C(C[n+]1ccc(N(C)C)cc1)[C@@H]1CC[C@]2(COC(=O)C(C)[n+]3ccc(N(C)C)cc3)CC[C@]3(C)[C@H](CC[C@@H]4[C@@]5(C)CC[C@H](OC(=O)C(C)[n+]6ccc(N(C)C)cc6)C(C)(C)[C@@H]5CC[C@]43C)[C@@H]12` (stereo partly drawn) [listing 1 of 3 here], for which the EC50 in test [6] and in test [7] was more than 3800 nM in each case.

`C=C(C[n+]1ccc(N(C)C)cc1)[C@@H]1CC[C@]2(C(=O)O)CC[C@]3(C)[C@H](CC[C@@H]4[C@@]5(C)CC[C@H](O)C(C)(C)[C@@H]5CC[C@]43C)[C@@H]12`: the outcome in the test on WM3211 [1] and with WM3211 [8] was inactive. Further, the outcome with WM3211 [10] and with WM793 [5] was Active. For the same molecule, the EC50 was more than 6100 nM in test [6] (Homo sapiens, WM3211, 72 h) and more than 6100 nM in [7] (Homo sapiens, WM793, 72 h).

For `C=C(C)[C@@H]1CC[C@]2(COC(=O)C(C)[n+]3ccc(N(C)C)cc3)CC[C@]3(C)[C@H](CC[C@@H]4[C@@]5(C)CC[C@H](OC(=O)C(C)[n+]6ccc(N(C)C)cc6)C(C)(C)[C@@H]5CC[C@]43C)[C@@H]12` (stereo partly drawn), the outcome in the test with WM3211 [1], in the test on WM793 [2], in the test with WM3211 [3], in the test with WM793 [4] and in the test with WM793 [5] was Active. Moreover, the EC50 in test [6] (Homo sapiens, WM3211, 72 h) amounted to 500 nM; in test [7] (Homo sapiens, WM793, 72 h), 500 nM.

Take `C=C(C[n+]1ccc(N(C)C)cc1)[C@@H]1CC[C@]2(COC(=O)C(C)[n+]3ccc(N(C)C)cc3)CC[C@]3(C)[C@H](CC[C@@H]4[C@@]5(C)CC[C@H](OC(=O)C(C)[n+]6ccc(N(C)C)cc6)C(C)(C)[C@@H]5CC[C@]43C)[C@@H]12` (stereo partly drawn) [listing 2 of 3 here]: the EC50 in test [6] (Homo sapiens, WM3211, 72 h) is more than 3500 nM; in [7] (Homo sapiens, WM793, 72 h) it was more than 3500 nM.

For the molecule `C=C(C)[C@@H]1CC[C@]2(CO)CC[C@]3(C)[C@H](CC[C@@H]4[C@@]5(C)CC[C@H](OC(=O)C[n+]6ccc(N(C)C)cc6)C(C)(C)[C@@H]5CC[C@]43C)[C@@H]12` [listing 3 of 3 here], the EC50 in test [6] (Homo sapiens, WM3211, 72 h) was 600 nM; in test [7] (Homo sapiens, WM793, 72 h), 2500 nM.

As to `C=C(C)[C@@H]1CC[C@]2(COC(=O)C[n+]3ccc(N(C)C)cc3)CC[C@]3(C)[C@H](CC[C@@H]4[C@@]5(C)CC[C@H](OC(=O)C[n+]6ccc(N(C)C)cc6)C(C)(C)[C@@H]5CC[C@]43C)[C@@H]12` [listing 3 of 3 here], the EC50 worked out at 400 nM in [6] (Homo sapiens, WM3211, 72 h) and 400 nM in test [7] (Homo sapiens, WM793, 72 h).

Turning to `C=C(C)[C@@H]1CC[C@]2(C(=O)O)CC[C@]3(C)[C@H](CC[C@@H]4[C@@]5(C)CC[C@H](OC(=O)C[n+]6ccc(N(C)C)cc6)C(C)(C)[C@@H]5CC[C@]43C)[C@@H]12.[Br-]`, the Activity in test [11] and in test [12] was 40% in each case. The outcome with WM3211 [8], in the test with WM3211 [10] and in the test with WM793 [5] was Active. Besides, the EC50 worked out at 2600 nM in test [6] (Homo sapiens, WM3211, 72 h) and 5700 nM in test [7] (Homo sapiens, WM793, 72 h).

For `C=C(C)[C@@H]1CC[C@]2(COC(=O)C(C)[n+]3ccc(N(C)C)cc3)CC[C@]3(C)[C@H](CC[C@@H]4[C@@]5(C)CC[C@H](O)C(C)(C)[C@@H]5CC[C@]43C)[C@@H]12` (stereo partly drawn), the result in the test on WM3211 [1], with WM3211 [8] and in the test on WM3211 [10] was Active. In addition, the EC50 in test [6] (Homo sapiens, WM3211, 72 h) amounted to 800 nM; in test [7] (Homo sapiens, WM793, 72 h), 2600 nM.

Regarding `C=C(C[n+]1ccc(N(C)C)cc1)[C@@H]1CC[C@]2(C(=O)O)CC[C@]3(C)[C@H](CC[C@@H]4[C@@]5(C)CC[C@H](OC(=O)C[n+]6ccc(N(C)C)cc6)C(C)(C)[C@@H]5CC[C@]43C)[C@@H]12` [listing 3 of 3 here], the result in the test with WM3211 [1] and with WM3211 [8] was inactive. Moreover, the outcome with WM3211 [10] and in the test with WM793 [5] was Active.

As to `C=C(C[n+]1ccc(N(C)C)cc1)[C@@H]1CC[C@]2(COC(=O)C(C)[n+]3ccc(N(C)C)cc3)CC[C@]3(C)[C@H](CC[C@@H]4[C@@]5(C)CC[C@H](OC(=O)C(C)[n+]6ccc(N(C)C)cc6)C(C)(C)[C@@H]5CC[C@]43C)[C@@H]12` (stereo partly drawn) [listing 3 of 3 here], the result in the test on WM3211 [1] and with WM3211 [8] was inactive. For the same molecule, the result in the test with WM3211 [10] and in the test with WM793 [5] was Active.
